# In ChEMBL document CHEMBL1142293, “Thiol-based angiotensin-converting enzyme 2 inhibitors: P1 modifications for the exploration of the S1 subsite” (Bioorg Med Chem Lett, 2008):
# Key:
# Settings in all cases: read-out: Ki app
# Neprilysin = Neprilysin (Homo sapiens, UniProt P08473); assay: Inhibition of human recombinant NEP by fluorescence assay
# Method in brief: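 Recombinant human NEP at 0.15 nM was assayed with 2 μM FAM-[…]TAMRA)-NH2 substrate. Inhibitor was pre-incubated, then substrate added. Fluorescence gave Ki App, with average %CV 43%.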
# Carboxypeptidase A1 = molecular target: T1, Carboxypeptidase A1 (Homo sapiens, UniProt P15085); assay: Inhibition of human recombinant carboxy peptidase A1 by fluorescence assay
# T1 sequence (P15085 whole entry): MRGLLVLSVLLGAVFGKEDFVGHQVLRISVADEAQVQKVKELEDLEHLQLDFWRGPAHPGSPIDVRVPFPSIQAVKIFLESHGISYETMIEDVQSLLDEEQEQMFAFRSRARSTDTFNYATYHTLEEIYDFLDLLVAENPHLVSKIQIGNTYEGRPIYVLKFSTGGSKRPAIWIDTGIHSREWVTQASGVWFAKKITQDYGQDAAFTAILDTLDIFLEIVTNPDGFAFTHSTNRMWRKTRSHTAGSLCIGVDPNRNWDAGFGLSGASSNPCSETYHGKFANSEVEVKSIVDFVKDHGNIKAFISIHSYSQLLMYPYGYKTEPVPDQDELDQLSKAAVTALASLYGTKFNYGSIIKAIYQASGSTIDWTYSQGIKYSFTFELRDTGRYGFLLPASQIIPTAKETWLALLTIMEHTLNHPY
# [1] = molecular target: Angiotensin-converting enzyme 2 (Homo sapiens, UniProt Q9BYF1); assay: Inhibition of human recombinant ACE2 by fluorescence assay
# Method in brief: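 Fluorescence assay with 0.4 nM recombinant human ACE2 and 30 μM MCA-Tyr-Val-Ala-Asp-Ala-Pro-Lys(DNP)-OH substrate. Pre-incubation with inhibitor preceded substrate addition. Apparent Ki was reported, with average %CV 45%. Thiols were diluted from 10 mM stocks in 50% aqueous acetonitrile just before assay.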
# [2] = molecular target: Angiotensin-converting enzyme (Homo sapiens, UniProt P12821); assay: Inhibition of human recombinant ACE by fluorescence assay
# Method in brief: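 Recombinant human ACE at 0.5 nM was incubated with 10 μM MCA-Ala-Ser-Asp-Lys-Dap(DNP)-OH substrate. Buffer was 1 μM Zn(OAc)2, 100 μM TCEP reducing agent, 50 mM Hepes, 300 μM CHAPS and 300 mM NaCl, pH 7.5. Inhibitor was pre-incubated before substrate was added. Fluorescence read-out gave apparent Ki.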
# Angiotensin-converting enzyme 2, sequence (Q9BYF1 whole entry): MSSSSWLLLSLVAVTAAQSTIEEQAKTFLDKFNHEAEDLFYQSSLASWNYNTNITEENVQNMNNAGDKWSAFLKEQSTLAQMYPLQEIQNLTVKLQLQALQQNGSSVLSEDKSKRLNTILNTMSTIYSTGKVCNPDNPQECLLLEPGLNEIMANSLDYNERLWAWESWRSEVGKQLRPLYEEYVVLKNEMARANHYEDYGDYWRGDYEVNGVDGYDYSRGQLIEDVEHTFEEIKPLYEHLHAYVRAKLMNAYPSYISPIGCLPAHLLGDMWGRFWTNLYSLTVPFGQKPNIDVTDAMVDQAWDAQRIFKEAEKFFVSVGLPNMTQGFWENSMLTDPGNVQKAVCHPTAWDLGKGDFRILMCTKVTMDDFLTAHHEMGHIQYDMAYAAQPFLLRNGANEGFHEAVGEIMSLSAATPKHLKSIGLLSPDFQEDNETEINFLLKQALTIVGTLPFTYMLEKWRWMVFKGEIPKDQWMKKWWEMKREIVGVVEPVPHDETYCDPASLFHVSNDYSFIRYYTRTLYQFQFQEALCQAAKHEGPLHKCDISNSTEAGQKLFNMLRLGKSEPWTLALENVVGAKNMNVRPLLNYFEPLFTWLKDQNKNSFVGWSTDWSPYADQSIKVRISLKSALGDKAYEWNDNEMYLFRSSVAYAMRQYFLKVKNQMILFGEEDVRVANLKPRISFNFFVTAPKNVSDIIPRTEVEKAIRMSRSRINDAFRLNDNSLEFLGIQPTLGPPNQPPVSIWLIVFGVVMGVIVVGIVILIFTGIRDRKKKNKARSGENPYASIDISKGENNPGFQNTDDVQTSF
# Neprilysin, sequence (P08473 whole entry): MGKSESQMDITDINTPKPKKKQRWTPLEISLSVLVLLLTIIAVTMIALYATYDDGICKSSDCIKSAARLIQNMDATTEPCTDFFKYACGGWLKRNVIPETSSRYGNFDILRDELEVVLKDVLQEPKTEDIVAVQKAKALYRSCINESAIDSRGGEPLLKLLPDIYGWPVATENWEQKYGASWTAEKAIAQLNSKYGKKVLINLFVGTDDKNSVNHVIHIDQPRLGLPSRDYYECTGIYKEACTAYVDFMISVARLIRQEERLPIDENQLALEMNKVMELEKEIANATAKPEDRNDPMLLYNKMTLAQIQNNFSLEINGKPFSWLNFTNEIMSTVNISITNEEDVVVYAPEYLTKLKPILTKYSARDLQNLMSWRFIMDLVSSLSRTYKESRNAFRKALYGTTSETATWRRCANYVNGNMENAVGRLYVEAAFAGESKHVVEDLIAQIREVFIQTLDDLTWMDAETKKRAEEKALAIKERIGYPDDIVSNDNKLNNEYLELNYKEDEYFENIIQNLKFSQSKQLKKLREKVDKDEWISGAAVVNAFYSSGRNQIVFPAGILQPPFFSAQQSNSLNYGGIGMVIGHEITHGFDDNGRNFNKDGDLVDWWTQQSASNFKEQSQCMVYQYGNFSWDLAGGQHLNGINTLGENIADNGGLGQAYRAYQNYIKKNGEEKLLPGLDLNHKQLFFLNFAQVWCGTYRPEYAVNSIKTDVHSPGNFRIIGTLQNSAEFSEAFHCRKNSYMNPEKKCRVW
# Angiotensin-converting enzyme, sequence (P12821 whole entry): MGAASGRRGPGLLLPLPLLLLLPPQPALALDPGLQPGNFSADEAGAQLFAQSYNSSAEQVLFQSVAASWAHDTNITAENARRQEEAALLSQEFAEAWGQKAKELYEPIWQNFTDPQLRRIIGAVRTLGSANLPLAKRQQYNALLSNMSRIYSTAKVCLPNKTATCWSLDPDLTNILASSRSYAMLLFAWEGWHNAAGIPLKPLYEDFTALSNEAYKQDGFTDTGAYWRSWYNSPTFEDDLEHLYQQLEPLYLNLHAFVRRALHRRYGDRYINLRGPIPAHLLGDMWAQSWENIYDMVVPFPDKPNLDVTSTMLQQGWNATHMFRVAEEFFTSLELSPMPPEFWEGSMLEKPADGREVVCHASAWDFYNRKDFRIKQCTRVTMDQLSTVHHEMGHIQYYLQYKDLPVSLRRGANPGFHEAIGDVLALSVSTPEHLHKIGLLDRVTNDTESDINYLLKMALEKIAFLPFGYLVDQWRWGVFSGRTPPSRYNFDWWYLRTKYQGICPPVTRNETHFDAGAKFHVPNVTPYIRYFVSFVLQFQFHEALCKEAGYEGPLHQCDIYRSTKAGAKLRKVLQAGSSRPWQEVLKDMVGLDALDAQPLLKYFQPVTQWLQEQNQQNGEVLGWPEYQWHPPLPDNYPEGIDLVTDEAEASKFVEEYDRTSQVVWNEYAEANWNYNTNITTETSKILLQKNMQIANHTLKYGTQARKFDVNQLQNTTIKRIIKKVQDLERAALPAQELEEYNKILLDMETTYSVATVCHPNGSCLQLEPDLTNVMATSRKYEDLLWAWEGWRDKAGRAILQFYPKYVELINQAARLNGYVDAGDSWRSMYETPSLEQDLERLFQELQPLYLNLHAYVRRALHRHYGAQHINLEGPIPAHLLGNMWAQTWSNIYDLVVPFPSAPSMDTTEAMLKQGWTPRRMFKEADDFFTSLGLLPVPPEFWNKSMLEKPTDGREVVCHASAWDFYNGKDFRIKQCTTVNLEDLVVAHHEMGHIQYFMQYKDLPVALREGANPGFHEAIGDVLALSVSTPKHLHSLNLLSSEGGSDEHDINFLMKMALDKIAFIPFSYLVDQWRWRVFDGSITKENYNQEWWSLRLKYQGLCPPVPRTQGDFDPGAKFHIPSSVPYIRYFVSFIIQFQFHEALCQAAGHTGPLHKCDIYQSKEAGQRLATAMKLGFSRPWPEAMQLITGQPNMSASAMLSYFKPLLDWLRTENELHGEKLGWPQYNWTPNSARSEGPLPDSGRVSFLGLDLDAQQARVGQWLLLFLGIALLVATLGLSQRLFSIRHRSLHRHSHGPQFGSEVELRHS
SMILES,Ki (Neprilysin),Ki (Carboxypeptidase A1),Ki [1],Ki [2]
O=C(N[C@@H](Cc1ccc(-c2ccccc2)cc1)C(=O)O)[C@H](S)Cc1ccccc1,1.3 nM,310 nM,1400 nM,520 nM
CC[C@@H](C)[C@H](S)C(=O)N[C@@H](Cc1ccc(-c2ccccc2)cc1)C(=O)O,27 nM,11000 nM,1.5 nM,490 nM
O=C(O)[C@H](Cc1ccc(-c2ccccc2)cc1)NC(=O)[C@@H](S)C1CCCCC1,1300 nM,12000 nM,65 nM,13000 nM
O=C(O)[C@H](Cc1ccc(-c2ccccc2)cc1)NC(=O)[C@@H](S)C1CCC1,5.4 nM,12000 nM,2.4 nM,620 nM
CCCC[C@H](S)C(=O)N[C@@H](Cc1ccc(-c2ccccc2)cc1)C(=O)O,1.2 nM,8900 nM,1.8 nM,9.3 nM
CC[C@H](S)C(=O)N[C@@H](Cc1ccc(-c2ccccc2)cc1)C(=O)O,0.8 nM,9300 nM,1.4 nM,8.6 nM
C[C@H](S)C(=O)N[C@@H](Cc1ccc(-c2ccccc2)cc1)C(=O)O,23 nM,14000 nM,6.9 nM,21 nM
O=C(CS)N[C@@H](Cc1ccc(-c2ccccc2)cc1)C(=O)O,13 nM,1700 nM,320 nM,16 nM
CC[C@H](C)[C@H](S)C(=O)N[C@@H](Cc1ccc(-c2ccccc2)cc1)C(=O)O,2.4 nM,15000 nM,1.6 nM,200 nM
CC(C)[C@H](S)C(=O)N[C@@H](Cc1ccc(-c2ccccc2)cc1)C(=O)O,13 nM,17000 nM,1.5 nM,200 nM
CC(C)(C)C[C@H](S)C(=O)N[C@@H](Cc1ccc(-c2ccccc2)cc1)C(=O)O,2.6 nM,22000 nM,7.1 nM,2700 nM
O=C(O)[C@H](Cc1ccc(-c2ccccc2)cc1)NC(=O)[C@@H](S)CC1CCCCC1,130 nM,17000 nM,420 nM,840 nM
CC(C)C[C@H](S)C(=O)N[C@@H](Cc1ccc(-c2ccccc2)cc1)C(=O)O,0.28 nM,11000 nM,1.4 nM,3.2 nM
O=C(O)[C@H](Cc1ccc(-c2ccccc2)cc1)NC(=O)[C@@H](S)Cc1ccc2ccccc2c1,140 nM,32000 nM,550 nM,210 nM
O=C(O)[C@H](Cc1ccc(-c2ccccc2)cc1)NC(=O)[C@@H](S)Cc1ccccc1,1.1 nM,1200 nM,86 nM,30 nM
O=C(O)[C@H](Cc1ccc(-c2ccccc2)cc1)NC(=O)[C@@H](S)CCc1ccccc1,2.6 nM,5000 nM,860 nM,93 nM
CC(C)(S)C(=O)N[C@@H](Cc1ccc(-c2ccccc2)cc1)C(=O)O,730 nM,,2300 nM,3400 nM
O=C(O)[C@H](Cc1ccc(-c2ccccc2)cc1)NC(=O)[C@@H](S)C1CCCC1,38 nM,12000 nM,1.8 nM,700 nM
O=C(O)[C@H](Cc1ccc(-c2ccccc2)cc1)NC(=O)[C@@H](S)c1ccccc1,410 nM,,84 nM,> 10000 nM
